Activity data for two compounds are collected here from ChEMBL document CHEMBL1145518, “Potent immune-modulating and anticancer effects of NKT cell stimulatory glycolipids” (2007).

Active and inactive are the calls of the source. The calls are words filed in the database; no cut-off is given here.

A short description of assay [1]: Induction of IL10 secretion in human CD161+ CD3+ NKT cells at 10 ug/ml after 18 hrs relative to basal level. Type of assay: functional. Summed up:
(§1)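 Human Vα24i NKT cell lines were expanded for 10 days on irradiated (3,000 rad) autologous immature DCs with 10 units/ml IL-2. The cells (1 × 10^5) were cocultured with 5 × 10^4 irradiated immature CD14+ DCs plus glycolipid at 10 μg/ml. Supernatants were collected at 18 h and read on a 22-plex Luminex bead panel. Triplicates, mean ± SD.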

Assay [2] in a line: Promotion of maturation of human dendritic cells assessed as increase in CD83 expression at 3 ug/ml after 48 hrs. Particulars: Dendritic cell. The assay is classed as functional, cell-based. Summed up: (§2)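 Immature DCs were derived from leukopak CD14+ cells by 2 days in 300 units/ml GM-CSF plus 100 units/ml IL-4. DCs (2 × 10^6) were incubated with glycolipid at 3 μg/ml or vehicle for 48 h. Surface CD40, CD80, CD83, CD86 and HLA-DR were measured by flow cytometry as mean fluorescence intensity.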

Assay [3] in a line: Promotion of maturation of human dendritic cells assessed as increase in CD40 expression at 3 ug/ml after 48 hrs. The conditions noted are these: Dendritic cell. The assay is classed as functional, cell-based. Summed up:
as §2

Assay [4] concerns Mus musculus. The experiment in a line: Induction of MIPbeta secretion in BALB/c mouse serum at 2 ug, iv after 2 hrs relative to control. The assay is classed as functional. Summed up:
(§3)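 BALB/c mice received an i.v. injection of 100 μl of glycolipid diluted to 20 μg/ml in saline from DMSO stock, with 1% DMSO as vehicle. Serum cytokines/chemokines were measured at 2 and 18 h after injection.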

The nature of assay [5]: Promotion of maturation of human dendritic cells assessed as increase in HLA-DR expression at 3 ug/ml after 48 hrs. The assay is classed as functional, cell-based. The conditions noted are these: Dendritic cell. Summed up: as §2
The nature of assay [6]: Promotion of maturation of human dendritic cells assessed as increase in CD86 expression at 3 ug/ml after 48 hrs. Type of assay: functional, cell-based. The conditions noted are these: Dendritic cell. The method in brief:
as §2

Assay [7] has as its system Mus musculus. The experiment in a line: Induction of GM-CSF secretion in BALB/c mouse serum at 2 ug, iv after 2 hrs relative to control. The assay is classed as functional. The method in brief:
as §3

The subject of the next assay is HeLa. The experiment in a line: Activation of TCR in human HeLa cells overexpressing CD1d assessed as increase in CD3epsilon phosphorylation. The assay is classed as cell-based. Summed up: (§4)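 Human HeLa, HeLa-CD1d or autologous immature DCs were loaded with glycolipid at 10 μg/ml, or DMSO, for 2 h. Then 3 × 10^5 naïve CD161+/CD3+ NKT cells were added; these were bead-isolated and kept in 100 units/ml IL-2. After 5–10 min the cells were washed and lysed at 4°C. Phospho-CD3ε, ERK1/2 (Thr-185/Tyr-187) and CREB (Ser-133) were read by Luminex bead assay as median fluorescence normalized to total protein, expressed as fold over 1% DMSO.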

Assay [8] in a line: Induction of IL13 secretion in human CD161+ CD3+ NKT cells at 10 ug/ml after 18 hrs relative to basal level. Type of assay: functional. The method in brief: as §1
The test system of assay [9] is Mus musculus. The experiment in a line: Activation of natural killer cells in BALB/c mouse at 2 ug, iv after 72 hrs by flow cytometry. Type of assay: functional, organism-based. Summed up: (§5)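 BALB/c mice (n = 4/group) were given 100 μl of glycolipid at 20 μg/ml in saline i.v., or 100 μl of 1% DMSO. Spleens were harvested after 72 h and splenocyte subsets counted by flow cytometry: mature DCs as CD11c+/CD80+/CD86+, activated NK as U5A2-13Ag+/CD3−/CD69+, activated NKT as U5A2-13Ag+/CD3+/CD69+. Assays were run in duplicate, mean ± SD.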

Assay [10] is described as follows: Induction of IL3 secretion in human CD161+ CD3+ NKT cells at 10 ug/ml after 18 hrs relative to basal level. The assay is classed as functional. Summed up: as §1
The nature of assay [11]: Promotion of maturation of human dendritic cells assessed as increase in CD80 expression at 3 ug/ml after 48 hrs. Type of assay: functional, cell-based. The conditions noted are these: Dendritic cell. Summed up:
as §2

The test system of assay [12] is Mus musculus. Nature of the assay: Induction of TNFalpha secretion in BALB/c mouse serum at 2 ug, iv after 18 hrs relative to control. Type of assay: functional. The method in brief:
as §3

Another assay concerns dendritic. The experiment in a line: Activation of TCR in human immature dendritic cells assessed as increase in CD3epsilon phosphorylation. Type of assay: cell-based. The method in brief:
as §4

In assay [13] the test system is Mus musculus. Nature of the assay: Activation of NKT cells in BALB/c mouse at 2 ug, iv after 72 hrs by flow cytometry. Type of assay: functional, organism-based. The method in brief:
as §5

A short description of assay [14]: Induction of IL6 secretion in human CD161+ CD3+ NKT cells at 10 ug/ml after 18 hrs relative to basal level. The assay is classed as functional. The method in brief: as §1
The next assay deals with NKT. The experiment in a line: Stimulation of cell expansion of human invariant CD161+/ Valpha24+/ CD56+/ CD3+ NKT cells by flow cytometry method. The assay is classed as functional, cell-based. The method in brief:
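CD56+ NK/NKT mixtures (2 × 10^6) were isolated from human leukopaks with anti-CD56 microbeads. They were cocultured with 4 × 10^5 autologous immature CD14+ DCs pulsed with glycolipid at 3 μg/ml, or with 0.3% DMSO, on day 2 for 18 h. Suspension cells were then transferred and kept in 100 units/ml IL-2 with fresh medium every 3 days. On day 9, CD161+/Vα24TCR+ cells were gated by flow cytometry and total Vα24i NKT cells counted. Triplicates, mean ± SD.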

The subject of assay [15] is Mus musculus. Nature of the assay: Activation of B cells in BALB/c mouse at 2 ug, iv after 72 hrs by flow cytometry. The assay is classed as functional, organism-based.

On to `CCCCCCCCCCCCCCCCCCCCCCCCCC(=O)N[C@@H](CO[C@H]1O[C@H](CO)[C@H](O)[C@H](O)[C@H]1O)[C@H](O)[C@H](O)CCc1ccccc1`, for which the Activity in [1] turned out to be 1.2; with Mus musculus [4], 5.3; in the assay with Mus musculus [7], 7.9; with HeLa, 7.3; in assay [8] it was 2.3; in assay [10], 1.7. In addition, the Activity was 2.3 with Mus musculus [12], 17.3 in the assay with dendritic and 2.8 in assay [14]. Further, the result (in assay [2]; in assay [3]; in [5]; in assay [6]; in the assay with Mus musculus [9]; in assay [11]) was Active. Also, the outcome with Mus musculus [13] was Active.
In the case of `CCCCCCCCCCCCCCCCCCCCCCCCCC(=O)N[C@@H](CO[C@H]1O[C@H](CO)[C@H](O)[C@H](O)[C@H]1O)[C@H](O)[C@H](O)CCCCCCCCCCCCCC` [RGI-7000], the Activity in [1] worked out at 1.2; in the assay with Mus musculus [4] it was 3.6; with Mus musculus [7] it was 13.1; in the assay with HeLa it was 7.3; in assay [8], 1.8; in assay [10], 1.9. In addition, the Activity in the assay on Mus musculus [12] worked out at 51; in the assay with dendritic, 10.8; in [14], 1.8. Moreover, the outcome in the assay with NKT and in the assay on Mus musculus [15] was Active.
